Measurements as given in ChEMBL document CHEMBL1795208 (J Med Chem, 2011).

Legend:
Assay type in all cases: functional, cell-based
SK-MEL-28 = test: Antiproliferative activity against human SK-MEL-28 cells after 72 hrs by MTS/PMS assay; settings: SK-MEL-28, 72 h
How it was run: (§1)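 Cells kept in Advanced DMEM/F12 (1:1) with non-essential amino acids, 2 mM L-glutamine, penicillin, streptomycin and 10% FBS at 37 °C, 5% CO2. Seeded at 2000/well, attached overnight. Compound added in DMSO across a concentration range (1% DMSO final) for 72 h. Viable cells read by MTS/PMS and normalized to 1% DMSO controls (100%). IC50 taken from separate triplicate experiments.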

[1] = Antiproliferative activity against human androgen-dependent LNCaP-LN3 cells after 72 hrs by MTS/PMS assay; settings: LNCaP-LN3, 72 h; how it was run: as §1
MCF7 = test: Antiproliferative activity against human MCF7 cells expressing estrogen receptor after 72 hrs by MTS/PMS assay; settings: MCF7, 72 h; how it was run: as §1
SK-BR-3 = test: Antiproliferative activity against human SKBR3 cells expressing HER2 after 72 hrs by MTS/PMS assay; settings: SK-BR-3, 72 h; how it was run: as §1
[2] = Antiproliferative activity against human JMAR cells after 72 hrs by MTS/PMS assay; how it was run: as §1
[3] = Antiproliferative activity against human androgen-independent PC3MM2 cells after 72 hrs by MTS/PMS assay; settings: PC3MM2, 72 h; how it was run: as §1
[4] = Antiproliferative activity against human MDA1986 cells after 72 hrs by MTS/PMS assay; settings: MDA1986, 72 h; how it was run: as §1
B16-F10 = test: Antiproliferative activity against mouse B16F10 cells after 72 hrs by MTS/PMS assay; settings: B16-F10, 72 h; how it was run: as §1

Compound	IC50 (SK-MEL-28)	IC50 (MCF7)	IC50 (SK-BR-3)	IC50 (B16-F10)	IC50 [1]	IC50 [2]	IC50 [3]	IC50 [4]
COc1cccc(-c2cc(C(=O)Nc3cc4ccc(OC5C=CCNC5)c(OC)c4oc3=O)ccc2OC)c1 (configuration not stated)	5.49 µM	1.43 µM	3.07 µM	3.41 µM	6.45 µM	6.71 µM	4.88 µM	5.97 µM
COc1cccc(-c2cc(C(=O)Nc3cc4ccc(OC5CCCN(C)C5)c(C)c4oc3=O)ccc2OC)c1 (configuration not stated)	6.14 µM	5.04 µM	2.06 µM	2.6 µM	1.22 µM	12.6 µM	4.23 µM	4.5 µM
COc1cccc(-c2cc(C(=O)Nc3cc4ccc(O[C@H]5OCC[C@@H](O)[C@H]5O)c(C)c4oc3=O)ccc2OC)c1	15.8 µM	42.6 µM	6.71 µM	8.56 µM	1.2 µM	6.14 µM	12.9 µM	3.7 µM
COc1cccc(-c2cc(C(=O)Nc3cc4ccc(O[C@@H]5O[C@H](CO)C[C@@H](O)[C@H]5O)c(C)c4oc3=O)ccc2OC)c1	10.7 µM	11.1 µM	9.59 µM	9.6 µM	3.23 µM	5.8 µM	4.58 µM	5.7 µM
COc1cccc(-c2cc(C(=O)Nc3cc4ccc(O[C@@H]5OC[C@@H](O)[C@H]5O)c(OC)c4oc3=O)ccc2OC)c1	6.41 µM	11.7 µM	7.57 µM	1.3 µM	2.6 µM	2.71 µM	10.6 µM	5.73 µM
COc1cccc(-c2cc(C(=O)Nc3cc4cc(OC)c(OC5CCNCC5)c(C)c4oc3=O)ccc2OC)c1	5.75 µM	2.82 µM	1.2 µM	1.84 µM	5.27 µM	10.9 µM	4.02 µM	14.6 µM
COc1cccc(-c2cc(C(=O)Nc3cc4ccc(OC5CCC[C@@H](O)[C@H]5O)c(C)c4oc3=O)ccc2OC)c1 (some centres not stated)	2.94 µM	> 100 µM	> 100 µM	14.1 µM	1.58 µM	13.9 µM	4.04 µM	17.9 µM
COc1cccc(-c2cc(C(=O)Nc3cc4ccc(OC5CCCN(C)C5)c(OC)c4oc3=O)ccc2OC)c1 (configuration not stated)	7.14 µM	1.38 µM	1.4 µM	1.51 µM	1.78 µM	7.5 µM	2.16 µM	11.4 µM
COc1cccc(-c2cc(C(=O)Nc3cc4ccc(OC(C)=O)c(C)c4oc3=O)ccc2OC)c1	2.14 µM	1.4 µM	0.98 µM	2.3 µM	1.5 µM	12.6 µM	2.85 µM	1.67 µM
COc1cccc(-c2cc(C(=O)Nc3cc4ccc(OC5CNC[C@@H](O)[C@H]5O)c(C)c4oc3=O)ccc2OC)c1 (some centres not stated)	6.14 µM	2.07 µM	2.91 µM	2.8 µM	4.9 µM	5.89 µM	6.33 µM	5.6 µM
COc1cccc(-c2cc(C(=O)Nc3cc4cc(OC)c(OC5CNC[C@@H](O)[C@H]5O)c(C)c4oc3=O)ccc2OC)c1 (some centres not stated)	13.8 µM	3.34 µM	3.65 µM	5.04 µM	9.45 µM	11.5 µM	6.84 µM	13.8 µM
COc1cccc(-c2cc(C(=O)Nc3cc4ccc(OC5CNC[C@@H](O)[C@H]5O)c(OC)c4oc3=O)ccc2OC)c1 (some centres not stated)	11.4 µM	10.2 µM	8.98 µM	11.8 µM	12.2 µM	11.6 µM	14.4 µM	21.7 µM
COc1cccc(-c2cc(C(=O)Nc3cc4cc(OC)c(OC5CN(C)C[C@@H](O)[C@H]5O)c(C)c4oc3=O)ccc2OC)c1 (some centres not stated)	5.73 µM	2.01 µM	2.77 µM	2.81 µM	4.69 µM	24.5 µM	4.17 µM	12.8 µM
COc1cc2cc(NC(=O)c3cc4ccccc4[nH]3)c(=O)oc2c(C)c1OC1CCN(C)CC1	1.47 µM	0.52 µM	0.11 µM	1.19 µM	1.47 µM	1.24 µM	0.87 µM	1.42 µM

Now from value to molecule, other results behind:

IC50 (SK-MEL-28)	IC50 (MCF7)	IC50 (SK-BR-3)	IC50 (B16-F10)	Compound	IC50 [1]	IC50 [2]	IC50 [3]	IC50 [4]
7.19 µM	2.9 µM	2.27 µM	1.84 µM	COc1cccc(-c2cc(C(=O)Nc3cc4cc(OC)c(OC5CCCNC5)c(C)c4oc3=O)ccc2OC)c1 (configuration not stated)	3.66 µM	5.7 µM	2.59 µM	6.4 µM
21.4 µM	> 100 µM	35.2 µM	12.7 µM	COc1cccc(-c2cc(C(=O)Nc3cc4ccc(O[C@H]5C[C@H](O)CO5)c(C)c4oc3=O)ccc2OC)c1	3.72 µM	24.1 µM	10.1 µM	6.9 µM
31.5 µM	5.27 µM	1.96 µM	6.14 µM	COc1cccc(-c2cc(C(=O)Nc3cc4cc(OC)c(OC5C=CCN(C)C5)c(C)c4oc3=O)ccc2OC)c1 (configuration not stated)	4.49 µM	18.4 µM	3.87 µM	16.4 µM
5.41 µM	1.73 µM	1.61 µM	2.94 µM	COc1cccc(-c2cc(C(=O)Nc3cc4ccc(OC5C=CCNC5)c(C)c4oc3=O)ccc2OC)c1 (configuration not stated)	4.27 µM	3.4 µM	4.4 µM	6.54 µM
5.86 µM	1.41 µM	1.49 µM	2.67 µM	COc1cccc(-c2cc(C(=O)Nc3cc4cc(OC)c(OC5CCCN(C)C5)c(C)c4oc3=O)ccc2OC)c1 (configuration not stated)	10.5 µM	19.1 µM	6.86 µM	13.2 µM
1.47 µM	> 100 µM	> 100 µM	1.01 µM	COc1cccc(-c2cc(C(=O)Nc3cc4ccc(O[C@@H]5OCCC[C@H]5O)c(C)c4oc3=O)ccc2OC)c1	3.75 µM	16.1 µM	10.1 µM	0.81 µM
5.9 µM	11 µM	6.64 µM	6.58 µM	COc1cccc(-c2cc(C(=O)Nc3cc4ccc(OC5CN(C)C[C@@H](O)[C@H]5O)c(OC)c4oc3=O)ccc2OC)c1 (some centres not stated)	1.5 µM	6.7 µM	3.52 µM	5.9 µM
1.48 µM	1.65 µM	3.42 µM	6.47 µM	COc1cccc(-c2cc(C(=O)Nc3cc4ccc(OC5C=CCN(C)C5)c(OC)c4oc3=O)ccc2OC)c1 (configuration not stated)	0.36 µM	1.94 µM	0.98 µM	2.36 µM
12.4 µM	11.7 µM	3.23 µM	5.77 µM	COc1cccc(-c2cc(C(=O)Nc3cc4cc(OC)c(O)c(C)c4oc3=O)ccc2OC)c1	15.8 µM	24.6 µM	11.2 µM	6.7 µM
3.74 µM	1.79 µM	1.19 µM	36.7 µM	COc1cccc(-c2cc(C(=O)Nc3cc4cc(OC)c(OC5CCN(C)CC5)c(C)c4oc3=O)ccc2OC)c1	4.17 µM	1.84 µM	2.84 µM	1.54 µM
16.4 µM	3.23 µM	1.79 µM	2.14 µM	COc1cccc(-c2cc(C(=O)Nc3cc4ccc(OC5CCNCC5)c(OC)c4oc3=O)ccc2OC)c1	10.8 µM	12.6 µM	8.47 µM	10.9 µM
12.4 µM	> 100 µM	> 100 µM	9.37 µM	COc1cccc(-c2cc(C(=O)Nc3cc4ccc(O[C@@H]5C[C@H](O)CO5)c(C)c4oc3=O)ccc2OC)c1	4.96 µM	6.19 µM	26.8 µM	18.8 µM
10.8 µM	5.29 µM	2.92 µM	6.4 µM	COc1cccc(-c2cc(C(=O)Nc3cc4ccc(OC5C=CCN(C)C5)c(C)c4oc3=O)ccc2OC)c1 (configuration not stated)	1.22 µM	11.4 µM	1.73 µM	7.7 µM
20.9 µM	> 50 µM	> 50 µM	12.4 µM	COc1cccc(-c2cc(C(=O)Nc3cc4ccc(OC5CCCN(C(C)=O)C5)c(C)c4oc3=O)ccc2OC)c1 (configuration not stated)	1.23 µM	15.1 µM	3.42 µM	22.4 µM
14.7 µM	1.46 µM	1.02 µM	15.7 µM	COc1cccc(-c2cc(C(=O)Nc3cc4ccc(OCCN(C)C)c(C)c4oc3=O)ccc2OC)c1	6.65 µM	18.4 µM	4.17 µM	17.5 µM
